The source of these data is ChEMBL document CHEMBL1147285, “A mammalian cell agar-diffusion assay for the detection of toxic compounds” (J Nat Prod, 1989).

Calls of active or inactive are those of the source. No cut-off for these calls is given here. Numbered stars: 1 amine (or outer) side, 2 acyl side, 3 side chain; on linkers, the order of the positions; unused ones are H or OH. Bridge positions count the residues as written; N and C are the ends. Square brackets hold non-standard residues; d marks the D form. Peptide text beside a SMILES is read from it. I, II: the chains in the order shown. Actinocin(1to9) = Cc1c2oc3c(C)ccc(C(=O)[*:2])c3nc-2c(C(=O)[*:1])c(N)c1=O; NMeV = CN[C@H](C(=O)O)C(C)C; Sar = CNCC(=O)O

For assay [1], the system named is P388. Description: Antiproliferative activity against mouse P388 cells after 48 hrs by MTT assay. The note with it: P388, 48 h. The assay is classed as functional, cell-based. A digest of the protocol: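 Uncloned P-388 in RPMI 1640 + 10% horse serum, gentamicin 50 µg/ml; 200-µl cultures at 1 X 10' cells/ml with or without drug, 48 h exposure. MTT (5 mg/ml in medium, 75 µl) added for 90 min, formazan read at 570 nm; absorbance normalized to untreated wells; IC50 by linear regression of logit-transformed data.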

Assay [2] concerns P388. Description: Antiproliferative activity against mouse P388 cells at 0.01 ug after 48 hrs by two-layer agar-diffusion method. The assay is classed as functional. The settings on record: for zone of inhibition at 0.01 µg/disc: read-out: IZ. In a few lines: (§1)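 Compound (0.01-10 µg) spotted on Si gel pieces, air-dried, placed face down on 1.5% Noble agar in PBS-growth medium (20:80) for 60 min diffusion. After removal, cells (2 X 10^6/ml) in 0.3% low-temperature agarose overlaid; 48 h incubation. Cytotoxic zones shown by MTT (5 mg/ml in growth medium) over agarose; absence of zone scored as not detected.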

The subject of assay [3] is HT-29. Description: Antiproliferative activity against human HT-29 cells at 0.1 ug after 48 hrs by two-layer agar-diffusion method. The class given is functional. The note with it: for zone of inhibition at 0.1 µg/disc: read-out: IZ. A digest of the protocol: as §1
Assay [4] has as its system HT-29. Description: Antiproliferative activity against human HT-29 cells at 10 ug after 48 hrs by two-layer agar-diffusion method. The assay is classed as functional, cell-based. A digest of the protocol:
as §1

For assay [5], the system named is HT-29. Description: Antiproliferative activity against human HT-29 cells at 0.01 ug after 48 hrs by two-layer agar-diffusion method. The settings on record: for zone of inhibition at 0.01 µg/disc: read-out: IZ. The assay is classed as functional. A digest of the protocol: as §1
Assay [6] concerns P388. Description: Antiproliferative activity against mouse P388 cells at 0.1 ug after 48 hrs by two-layer agar-diffusion method. The class given is functional. The note with it: for zone of inhibition at 0.1 µg/disc: read-out: IZ. In a few lines:
as §1

The subject of assay [7] is P388. Description: Antiproliferative activity against mouse P388 cells at 1 ug after 48 hrs by two-layer agar-diffusion method. The assay is classed as functional. The settings on record: read-out: IZ. In a few lines:
as §1

For assay [8], the system named is HT-29. Description: Antiproliferative activity against human HT-29 cells after 96 hrs by MTT assay. The class given is functional, cell-based. The note with it: HT-29, 96 h.
Assay [9] has as its system HT-29. Description: Antiproliferative activity against human HT-29 cells at 1 ug after 48 hrs by two-layer agar-diffusion method. The class given is functional. The note with it: for zone of inhibition at 1 µg/disc: read-out: IZ. In a few lines: as §1

For the compound `Nc1ccn([C@@H]2O[C@H](CO)[C@@H](O)[C@@H]2O)c(=O)n1` [CYTARABINE], the figures for the IC50 in the assay on P388 [1] and with HT-29 [8] were 1.23 µM and 0.066 µM, respectively. In the assay on P388 [2], the zone of inhibition at 0.01 µg/disc amounted to 10 mm. Moreover, the outcome in the assay with HT-29 [3], in the assay on HT-29 [4], in the assay with HT-29 [5] and in the assay on HT-29 [9] was inactive. Also, the zone of inhibition at 0.1 µg/disc with P388 [6] amounted to 20 mm. The zone of inhibition at 1 µg/disc with P388 [7] was over 40 mm.
For `CO[C@@]12[C@H](COC(N)=O)C3=C(C(=O)C(C)=C(N)C3=O)N1C[C@@H]1N[C@@H]12` [MITOMYCIN], the IC50 in the assay with P388 [1] worked out at 3 µM; in the assay with HT-29 [8] it was 0.099 µM. Further, the outcome in the assay with P388 [2], in the assay on HT-29 [3] and with HT-29 [5] was inactive. In addition, in the assay on P388 [6], the zone of inhibition at 0.1 µg/disc was 5 mm. Also, the zone of inhibition at 1 µg/disc in the assay on P388 [7] is 25 mm; in the assay on HT-29 [9] it was 10 mm.
As to `Cc1c2oc3c(C)ccc(C(=O)N[C@@H]4C(=O)N[C@H](C(C)C)C(=O)N5CCC[C@H]5C(=O)N(C)CC(=O)N(C)[C@@H](C(C)C)C(=O)O[C@@H]4C)c3nc-2c(C(=O)N[C@@H]2C(=O)N[C@H](C(C)C)C(=O)N3CCC[C@H]3C(=O)N(C)CC(=O)N(C)[C@@H](C(C)C)C(=O)O[C@@H]2C)c(N)c1=O` [DACTINOMYCIN] (I: T[dV]P[Sar][NMeV] / II: T[dV]P[Sar][NMeV]; ester I:1-I:C, II:1-II:C; linker I:N-II:N via Actinocin(1to9)), the IC50 stood at 0.0002 µM in the assay on P388 [1] and 0.223 µM in the assay with HT-29 [8]. Further, the outcome in the assay on P388 [2], with HT-29 [3], with HT-29 [4], in the assay on HT-29 [5], in the assay with P388 [6] and in the assay on HT-29 [9] was inactive. For the same compound, in the assay with P388 [7], the zone of inhibition at 1 µg/disc was determined as 5 mm.
Regarding `CO[C@H](C(=O)[C@@H](O)[C@@H](C)O)[C@@H]1Cc2cc3cc(O[C@H]4C[C@@H](O[C@@H]5C[C@@H](O)[C@H](O)[C@@H](C)O5)[C@H](O)[C@@H](C)O4)c(C)c(O)c3c(O)c2C(=O)[C@H]1O[C@H]1C[C@@H](O[C@@H]2C[C@@H](O)[C@@H](O[C@@H]3C[C@](C)(O)[C@H](O)[C@@H](C)O3)[C@@H](C)O2)[C@H](O)[C@@H](C)O1` [PLICAMYCIN], the IC50 was found to be 0.111 µM in the assay with P388 [1] and 0.033 µM with HT-29 [8]. The result in the assay with P388 [2] and in the assay on HT-29 [5] was inactive. Further, the zone of inhibition at 0.1 µg/disc with HT-29 [3] and in the assay on P388 [6] was 15 mm each time. Further, the zone of inhibition at 1 µg/disc with P388 [7] worked out at 30 mm; in the assay on HT-29 [9], 25 mm.
For `COc1cccc2c1C(=O)c1c(O)c3c(c(O)c1C2=O)C[C@@](O)(C(=O)CO)C[C@@H]3O[C@H]1C[C@H](N)[C@H](O)[C@H](C)O1` [DOXORUBICIN], the IC50 in the assay on P388 [1] is 0.074 µM; with HT-29 [8], 0.037 µM. In addition, in the assay on P388 [2], the zone of inhibition at 0.01 µg/disc worked out at 5 mm. Moreover, the outcome in the assay on HT-29 [3] and in the assay on HT-29 [5] was inactive. Besides, the zone of inhibition at 0.1 µg/disc with P388 [6] turned out to be 17.5 mm. Besides, the zone of inhibition at 1 µg/disc in the assay with P388 [7] was 25 mm; in the assay with HT-29 [9], 5 mm.
Take `Nc1ncn([C@@H]2O[C@H](CO)[C@@H](O)[C@H]2O)c(=O)n1` [AZACITIDINE]: the IC50 came to 5 µM with P388 [1] and 3.8 µM in the assay on HT-29 [8]. In addition, the outcome in the assay on P388 [2], with HT-29 [3] and in the assay with HT-29 [5] was inactive. Moreover, in the assay with P388 [6], the zone of inhibition at 0.1 µg/disc is 12.5 mm. The figures for the zone of inhibition at 1 µg/disc in the assay with P388 [7] and in the assay on HT-29 [9] were 30 mm and 20 mm, respectively.
As for `COc1cccc2c1C(=O)c1c(O)c3c(c(O)c1C2=O)C[C@@](O)(C(C)=O)C[C@@H]3O[C@H]1C[C@H](N)[C@H](O)[C@H](C)O1` [DAUNORUBICIN], the IC50 was found to be 0.028 µM in the assay with P388 [1] and 0.133 µM in the assay with HT-29 [8]. Also, the zone of inhibition at 0.01 µg/disc in the assay on P388 [2] stood at 10 mm. Also, the result in the assay on HT-29 [3] and in the assay with HT-29 [5] was inactive. The zone of inhibition at 0.1 µg/disc with P388 [6] is 12.5 mm. Further, the zone of inhibition at 1 µg/disc in the assay on P388 [7] came to 20 mm; in the assay with HT-29 [9], 5 mm.
For `COc1cc([C@@H]2c3cc4c(cc3[C@H](O)[C@H]3COC(=O)[C@H]23)OCO4)cc(OC)c1OC` [PODOFILOX], the IC50 in the assay with P388 [1] is 0.0059 µM; with HT-29 [8], 0.011 µM. Further, the zone of inhibition at 0.01 µg/disc with P388 [2] amounted to 12.5 mm; in the assay with HT-29 [5], 25 mm. Also, the zone of inhibition at 0.1 µg/disc in the assay with HT-29 [3] is over 40 mm; in the assay on P388 [6], 32.5 mm. In addition, the zone of inhibition at 1 µg/disc is 40 mm with P388 [7] and over 40 mm with HT-29 [9].
Take `CC[C@]1(O)C[C@H]2CN(CCc3c([nH]c4ccccc34)[C@@](C(=O)OC)(c3cc4c(cc3OC)N(C=O)[C@H]3[C@@](O)(C(=O)OC)[C@H](OC(C)=O)[C@]5(CC)C=CCN6CC[C@]43[C@@H]65)C2)C1` [VINCRISTINE]: the half-inhibitory concentration (IC50) in the assay on P388 [1] was 0.0012 µM; in the assay with HT-29 [8] it was 0.007 µM. For the same compound, the zone of inhibition at 0.01 µg/disc in the assay on P388 [2] was 12.5 mm. Also, the zone of inhibition at 0.1 µg/disc with HT-29 [3] stood at 15 mm; in the assay with P388 [6], 32.5 mm. Also, the result in the assay on HT-29 [5] was inactive. The zone of inhibition at 1 µg/disc in the assay on P388 [7] was over 40 mm; with HT-29 [9], 30 mm.
As to `CC[C@H]1CN2CCc3cc(OC)c(OC)cc3[C@@H]2C[C@@H]1C[C@H]1NCCc2cc(OC)c(OC)cc21` [EMETINE], the IC50 in the assay on P388 [1] was found to be 0.007 µM; in the assay on HT-29 [8], 0.033 µM. Moreover, in the assay on P388 [2], the zone of inhibition at 0.01 µg/disc worked out at 20 mm. Also, the zone of inhibition at 0.1 µg/disc with HT-29 [3] is 25 mm; in the assay on P388 [6], 40 mm. The outcome with HT-29 [5] was inactive. Also, the figures for the zone of inhibition at 1 µg/disc with P388 [7] and in the assay with HT-29 [9] were over 40 mm and 35 mm, respectively.
With `CC[C@]1(O)C[C@@H]2CN(CCc3c([nH]c4ccccc34)[C@@](C(=O)OC)(c3cc4c(cc3OC)N(C)[C@H]3[C@@](O)(C(=O)OC)[C@H](OC(C)=O)[C@]5(CC)C=CCN6CC[C@]43[C@@H]65)C2)C1` [VINBLASTINE], the IC50 turned out to be 0.0007 µM in the assay with P388 [1] and 0.004 µM in the assay on HT-29 [8]. Further, the values for the zone of inhibition at 0.01 µg/disc in the assay with P388 [2] and with HT-29 [5] were 12.5 mm and 10 mm, respectively. Moreover, the zone of inhibition at 0.1 µg/disc in the assay on HT-29 [3] is 25 mm; with P388 [6], 32.5 mm. In addition, the zone of inhibition at 1 µg/disc is over 40 mm with P388 [7] and 40 mm in the assay with HT-29 [9].
Consider `COc1cc2c(c(OC)c1OC)-c1ccc(OC)c(=O)cc1[C@@H](NC(C)=O)CC2` [COLCHICINE], for which the half-maximal inhibitory concentration (IC50) in the assay with P388 [1] turned out to be 0.024 µM. Moreover, the zone of inhibition at 0.01 µg/disc with P388 [2] amounted to 17.5 mm; in the assay with HT-29 [5], 25 mm. Moreover, the zone of inhibition at 0.1 µg/disc with HT-29 [3] and with P388 [6] was 40 mm each time. The zone of inhibition at 1 µg/disc with P388 [7] and with HT-29 [9] was over 40 mm in each case.
